Results from different studies.
Protocols differ between the studies behind these lines.
Read-out: cell growth or viability

C#Cc1cccc(Nc2ncnc3cc(OCCOC)c(OCCOC)cc23)c1
IC50 (NCI-H1975; MTT; 72 h): 55000 nM

O=C1CC[C@@H](COc2ccc(C(=O)C(Cl)Cl)cc2[N+](=O)[O-])N1
inhibition (NCI-H1975; MTT; 2.5 µM): 96.7%

C=CC(=O)NC1CCN(c2ncc3ncnc(Nc4ccc(Oc5ccc6c(c5)ncn6C)c(C)c4)c3n2)CC1
EC50 (NCI-H322): 471 nM

O=C(c1ccccc1)c1ccc(Oc2ccc(C(=O)C(Cl)Cl)cc2[N+](=O)[O-])cc1
inhibition (NCI-H1975; MTT; 2.5 µM): 97.8%

C=C(F)C(=O)N1CCN(c2nc(OC[C@@H]3CCCN3C)nc3c2CCN(c2cccc4cccc(Cl)c24)C3)C[C@@H]1CC#N
IC50 (SW1463; ATP luminescence; 3D culture): 4.22 nM

Cc1ncc(CN2CCc3ccccc3C2)c2cc(C(=O)c3ccc4c(c3)OCCO4)oc12
IC50 (NCI-H1975; MTT; 72 h): 29500 nM

C=CC(=O)N1CCN(c2nc(=O)n(-c3c(C)ccnc3C(C)C)c3nc(-c4c(O)cccc4F)c(F)cc23)[C@@H](C)C1
IC50 (SW1463; ATP luminescence): 132 nM

NC(=O)COc1ccc(C(=O)C(Cl)Cl)cc1[N+](=O)[O-]
inhibition (NCI-H1975; MTT; 2.5 µM): 26.3%

N[C@H]1CC[C@H](N[C@@H]2C[C@H]2c2ccccc2)CC1
IC50 (HEK293; resazurin): 120000 nM

COc1cc2c3c(n(CCCNCCO)c(=O)c2cc1OC)-c1nc2c(cc1C3=O)OCO2
GI50 (SF-539; SRB; 48 h): 1000 nM

CN(C)C/C=C/C(=O)Nc1cc2c(Nc3ccc(F)c(Cl)c3)ncnc2cc1O[C@H]1CCOC1
IC50 (NCI-H1975; MTT; 72 h): 30500 nM

CC(C)c1ccccc1[C@@H]1CCCN1C1CC2(CCN(c3ccc(C(=O)NS(=O)(=O)c4ccc(NC[C@H]5CC[C@](C)(O)CC5)c([N+](=O)[O-])c4)c(Oc4cnc5[nH]ccc5c4)c3)CC2)C1
IC50 (Rec1; ATP luminescence; 48 h): 183 nM

COc1cccc2c1C(=O)c1c(O)c3c(c(O)c1C2=O)C[C@@](O)(C(=O)CO)C[C@@H]3O[C@H]1C[C@H](N)[C@H](O)[C@H](C)O1
IC50 (HEK293; MTT; 72 h): 60 nM

O=C(NO)c1ccc(CNc2nc3cccc(-c4ccc5c(c4)OCO5)n3n2)cc1
GI50 (SF-539; SRB): 600 nM

Cc1sc2c(c1C)C(c1ccc(Cl)cc1)=N[C@@H](CC(=O)NCCCCCCCCNC(=O)COc1cccc3c1C(=O)N(C1CCC(=O)NC1=O)C3=O)c1nnc(C)n1-2 (stereo partly shown)
IC50 (SET-2; ATP luminescence): 35 nM

CC(C)Oc1ccc(S(=O)(=O)c2ccc(Oc3cc(OCC(N)=O)c(C(=O)C(Cl)Cl)cc3[N+](=O)[O-])cc2)cc1
IC50 (HEK293; MTT; 72 h): 1220 nM
